This is a sample that favours compounds with a hit; in the whole collection about 2.4% have one here.
MOR-DOR inv ag: inverse agonists of MOR-DOR heterodimerization, primary screen, cell-based, luminescence. Mu-type opioid receptor (Homo sapiens) + Delta-type opioid receptor (Homo sapiens), …. cell-based MOR-DOR heterodimer luminescence, inverse agonism. inhibition, % at 9.3 µM. 0.21% of 340,000 active; in the data active = inhibition above about 22%, passing the limit was not always enough;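 note: 0% = cells with DMSO and 100% = wells without cells with DMSO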
MOR-DOR ag: agonists of OPRM1-OPRD1 heterodimerization, primary screen, cell-based, luminescence; Mu-type opioid receptor (Homo sapiens) + Delta-type opioid receptor (Homo sapiens), …; cells; activation, % at 9.3 µM; 0.3% of 340,000 active;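 note: 0% = vehicle-treated cells and 100% = reference agonist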
HTR5A ag ctr: HTR5A agonists in luminescence cell assay, primary screen, counter-screen for OPRM1-OPRD1 heterodimer agonist project, full-deck HTS | activation, % at 9.3 µM | AID 504692, 2011 | cell-based | 0.61% of 340,000 active | 5-hydroxytryptamine receptor 5A (Homo sapiens), P47898; in the data active = activation mostly above about 9.5%, no sharp cut-off; inactive = mostly below about 7.6%;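 note: 0% = cells with vehicle only and 100% = reference agonist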
MC4R antag cAMP: MC4R antagonists of cAMP signaling, primary screen, cell-based, TR-FRET, antagonist arm of biased-ligand search; Melanocortin receptor 4 (Homo sapiens), P32245; MC4R-expressing cells, MTII-stimulated cAMP, LANCE TR-FRET; inhibition, % at 6.5 µM; 0.48% of 360,000 active;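 active = inhibition above its plate's cutoff, the mean of tested wells on that plate plus 3 SD, cut at about 29% in these data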;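 note: 0% = Melanotan II alone and 100% = Melanotan II plus saturating MCL0020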
Target sequence (P32245 whole entry, looked up): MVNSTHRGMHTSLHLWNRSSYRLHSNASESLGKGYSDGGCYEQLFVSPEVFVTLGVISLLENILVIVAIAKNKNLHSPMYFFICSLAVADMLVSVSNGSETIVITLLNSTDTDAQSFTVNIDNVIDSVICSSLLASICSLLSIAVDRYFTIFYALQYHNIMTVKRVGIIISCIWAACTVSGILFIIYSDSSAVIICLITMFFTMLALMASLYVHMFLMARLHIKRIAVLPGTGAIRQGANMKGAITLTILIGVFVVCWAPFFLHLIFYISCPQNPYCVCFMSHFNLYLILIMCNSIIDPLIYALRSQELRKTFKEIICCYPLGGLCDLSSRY
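System: U2OS-MC4R stable cell line; Technique: Eu-cAMP/anti-cAMP TR-FRET, emission 671 nm; Repeats: single well per compound; Also added: Melanotan II; Dosing: one concentration, 6.5 µM nominal; Schedule: 30-min compound, 1-h challenge, 1-h detection, room temperature.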
HTR5A inv ctr: HTR5A inverse agonists in luminescence cell assay, primary screen, counter-screen for OPRM1-OPRD1 heterodimer inverse agonist project, full-deck HTS; 5-hydroxytryptamine receptor 5A (Homo sapiens), P47898; HTR5A cell line, inverse agonism; inhibition, % at 9.3 µM; 0.083% of 340,000 active; AID 504634, 2011; in the data active = inhibition mostly above about 23%, no sharp cut-off; inactive = mostly below about 18%;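 note: 0% = cells with DMSO and 100% = no-cell wells with DMSO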
MC4R barr agon: MC4R agonists recruiting beta-arrestin, primary screen, cell-based, luminescence, agonist arm of biased-ligand search; U2OS MC4R beta-arrestin complementation; percent of melanotan II response, DMSO zero; Melanocortin receptor 4 (Homo sapiens), P32245; AID 540308, 2011; 0.98% of 360,000 active; activation, % at 8.9 µM;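 active = activation above a per-plate cutoff, the mean activation of sample wells on that plate plus 3 SD, cut at about 8% in these data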
OPRM1-D1 ag cf: agonists of MOR-DOR heterodimerization, confirmation, cell-based, luminescence; activation, % at 9.3 µM; cells, luminescence complementation; 45% of 830 active; shares compounds with MOR-DOR ag;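 note: 0% = vehicle-treated cells and 100% = reference agonist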
HTR5A ag counter: HTR5A agonists in cells, counter-screen for OPRM1-OPRD1 heterodimer agonist project, cell-based, luminescence. 8% of 830 active. HTR5A agonist counterscreen. shares compounds with MOR-DOR ag. activation, % at 9.3 µM; in the data active = activation above about 17%;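 note: 0% = vehicle-treated cells and 100% = reference agonist response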
Numbers without * were called inactive; i = inactive; . = not tested or not shown. Cut-off read from the data, not from the text of the source, unless noted: active = activation above about 18%; inactive = the rest.

SMILES	MOR-DOR inv ag	MOR-DOR ag	HTR5A ag ctr	MC4R antag cAMP	HTR5A inv ctr	MC4R barr agon	OPRM1-D1 ag cf	HTR5A ag counter
CC(Oc1ccc(Cl)cc1Cl)c1ccn[nH]1 (stereo not drawn)	-14	3	-2	9	-24	-2	.	.
CCOc1cc(C(=O)CSc2nnc(CNc3ccc(Cl)cc3)o2)ccc1NC(=O)CC	-370	65*	30*	3	-53	40*	77*	25*
COc1cccc(NC(=O)CN(C)C(=O)/C=C/c2cn(-c3ccccc3)nc2-c2ccc(OC)c(OC)c2)c1	-4	1	-3	8	7	0	.	.
CNC(=O)c1cc2cc(Cc3ccccc3Cl)ccc2oc1=O	-13	3	5	6	-13	1	.	.
O=C(CCN1C(=O)C2C3CCC(C3)C2C1=O)OCC(=O)c1ccc(Br)cc1 (stereo not drawn)	16	-3	2	2	-8	-2	.	.
Cc1ccc(-c2nn(-c3cccc(F)c3)cc2CNCc2cccnc2)o1	-133	26*	2	6	-6	1	0	3
CCSc1nnc(Nc2ccc(C)cc2)s1	1	0	4	-2	-22	-1	.	.
Cc1cccc(CC(=O)N2CCCC2)c1	17	-3	2	2	-6	-1	.	.
CCN(CC)CCCN1C=C2C(=O)C(C)(OC(=O)CCc3ccccc3)C(=O)C=C2C=C1c1ccc(C#N)cc1 (stereo not drawn)	-8	1	1	0	-14	-1	.	.
C=CCn1c(O)c(C2=c3ccccc3=NC2=O)sc1=Nc1ccc(O)cc1	-195	38*	-8	-1	21	-2	15	3
CC(C)Nc1nc(Cl)nc(N(C#N)CN2C(=O)c3ccccc3C2=O)n1	16	-3	-10	-25	25	-2	.	.
CCS(=O)(=O)c1ccc2oc(Nc3ccc(OC)cc3)nc2c1	10	-2	-1	2	3	-2	.	.
CCOC(=O)C1(CCc2ccccc2)CCN(Cc2c(O)cccc2OC)CC1	i	292*	-2	10	6	4	-1	-8
COc1cccc(CN2CCN(Cc3nc(C(C)C)cs3)CC2CCO)c1 (stereo not drawn)	-4	1	2	3	6	-2	.	.
Nc1c(N(Cc2ccccc2)C(=O)COc2cccc(Cl)c2)c(=O)[nH]c(=O)n1Cc1ccccc1	-134	21*	2	17	0	-2	-2	-3
OC(CNC1Cc2ccccc2C1)COc1ccc(Cl)cc1 (stereo not drawn)	-9	2	-4	10	-14	4	.	.
COC(=O)c1[nH]c2ccc(F)cc2c1NC(=O)Nc1ccc(OC)cc1	-96	23*	-3	3	8	0	-3	0
Nn1c(-c2ccccc2Cl)nnc1-c1ccccc1Cl	-98	18*	3	7	-10	0	0	5
COc1ccccc1-c1ccc(=O)n(CC(=O)NC2CCc3ccccc32)n1 (stereo not drawn)	7	-1	-1	5	3	-1	.	.
O=C(COC(=O)C1CCCCC1)Nc1ccc(S(=O)(=O)N2CCOCC2)cc1	-2	0	6	5	-15	1	.	.
O=C(NC(Cc1ccccc1)C(=O)N1CCN(c2ccc(F)cc2)CC1)c1ccccc1 (stereo not drawn)	.	.	.	9	.	-2	.	.
COc1ccc(C(CNC(=O)c2cccc(NS(=O)(=O)c3ccccc3)c2)N(C)C)cc1 (stereo not drawn)	-246	46*	2	5	-11	-3	29*	2
Cc1ccc(-c2nn(-c3cccc(F)c3)cc2CN2CCN(c3ccccn3)CC2)o1	-195	37*	6	0	24	1	-5	1
COc1ccc(C(C)NCCC(c2ccc(OC(C)C)cc2)c2ccccc2OC)cc1 (stereo not drawn)	-135	23*	1	0	-5	20*	37*	7
Cn1nnnc1Sc1ncnc2scc(-c3ccc([N+](=O)[O-])cc3)c12	9	-2	4	-14	-11	-1	.	.
SMILES	MOR-DOR inv ag	MOR-DOR ag	HTR5A ag ctr	MC4R antag cAMP	HTR5A inv ctr	MC4R barr agon	OPRM1-D1 ag cf	HTR5A ag counter
Cc1cccc(NC(=S)NCC(c2cccnc2)N(C)C)c1C (stereo not drawn)	i	416*	-4	7	10	-2	412*	4
CCC(c1ccccc1)C(CC)c1cc(O)c(O)c(O)c1 (stereo not drawn)	-95	18*	1	1	-4	6	-1	-2
C[C@H]1O[C@@H](O[C@H]2[C@@H](O)C[C@H](O[C@H]3[C@@H](O)C[C@H](O[C@H]4CC[C@@]5(C)[C@H](CC[C@@H]6[C@@H]5C[C@@H](O)[C@]5(C)[C@@H](C7=CC(=O)OC7)CC[C@]65O)C4)O[C@@H]3C)O[C@@H]2C)C[C@H](O)[C@@H]1O	-359	65*	28	7	-94	39*	2	105*
O=C(Nc1cccc(NC(=O)c2cccc([N+](=O)[O-])c2)n1)c1cccc([N+](=O)[O-])c1	-116	24*	-3	14	11	-1	18*	3
O=C(N/N=C/c1cccnc1)c1cc(-c2ccccc2OCc2ccccc2)n[nH]1	-22	4	0	8	-8	2	.	.
COc1ccccc1N(C)S(=O)(=O)c1ccc(C(=O)OCC(=O)N(C)c2ccccc2)cc1	0	0	2	4	14	-3	.	.
CC(=O)Nc1cccc(-c2cc(NC=O)c3ncc(-c4ccc(C(C)=O)cc4)n3c2)c1	.	.	.	3	.	-2	.	.
COc1ccc(C(CNC(=O)c2cc(SC)ccc2Cl)N(C)C)cc1 (stereo not drawn)	i	104*	6	5	-18	2	4	1
COc1cc2nc(Nc3cccc(F)c3)nc(N)c2cc1OC	-128	27*	3	-1	-10	-1	-3	-7
CCOC(=O)NC(O)C(=O)c1cccs1 (stereo not drawn)	2	0	4	10	2	-1	.	.
